Experimental data from ChEMBL document CHEMBL1134627, “Synthesis of novel, potent, diol-based HIV-1 protease inhibitors via intermolecular pinacol homocoupling of (2S)-2-benzyloxymethyl-4-phenylbutanal” (J Med Chem, 2001).
Values belong to the compound of their own block, whether it stands above or below them.

Columns and labels:
MT4 [1] = test: Inhibitory activity against MT-4 cells; format: functional; conditions: Homo sapiens, read-out: ED50 (the source's name)
How it was run: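 HIV-induced cytopathic effect measured in MT-4 cells, with cell viability read out using the vital dye XTT. ED50 was calculated from the percent cytoprotection for each compound.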

MT4 [2] = test: Inhibitory activity against MT-4 cells, in the presence of human serum; format: functional; conditions: read-out: ED50 (the source's name)
How it was run: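 HIV cytopathic assay in MT-4 cells run in the presence of 40% human serum, with viability read out using the vital dye XTT. ED50 was calculated from the percent cytoprotection.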

[3] = molecular target: Human immunodeficiency virus type 1 protease (Human immunodeficiency virus 1, UniProt Q72874); test: Inhibitory activity against HIV-1 protease (Escherichia coli)
How it was run: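 Recombinant HIV-1 protease, cloned and expressed in E. coli. Ki values were determined with a fluorometric assay.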

Compound: CNC(=O)[C@@H](NC(=O)[C@H](CCc1ccccc1)[C@H](O)[C@H](O)[C@@H](CCc1ccccc1)C(=O)N[C@H](C(=O)NC)C(C)C)C(C)C
EC50 (MT4 [1]): > 10000 nM
EC50 (MT4 [2]): > 10000 nM
Ki [3]: 112 nM

Ki [3]: 28 nM
Compound: O=C(NC1c2ccccc2C[C@H]1O)[C@H](CCc1ccccc1)[C@H](O)[C@H](O)[C@@H](CCc1ccccc1)C(=O)N[C@H]1c2ccccc2C[C@H]1O (some centres not stated)
EC50 (MT4 [1]): > 10000 nM
EC50 (MT4 [2]): 15000 nM

Compound: CNC(=O)[C@@H](NC(=O)[C@H](CCc1ccccc1)[C@@H](O)[C@H](O)[C@@H](CCc1ccccc1)C(=O)N[C@H](C(=O)NC)C(C)C)C(C)C
EC50 (MT4 [1]): 1900 nM
EC50 (MT4 [2]): 1400 nM
Ki [3]: 0.4 nM

Compound: O=C(NC1c2ccccc2C[C@H]1O)[C@H](OCc1ccccc1)[C@H](O)[C@@H](O)[C@@H](OCc1ccccc1)C(=O)N[C@H]1c2ccccc2C[C@H]1O (some centres not stated)
EC50 (MT4 [1]): 96 nM
EC50 (MT4 [2]): 1500 nM
Ki [3]: 0.6 nM

Compound: CNC(=O)[C@@H](NC(=O)[C@H](OCc1ccccc1)[C@H](O)[C@@H](O)[C@@H](OCc1ccccc1)C(=O)N[C@H](C(=O)NC)C(C)C)C(C)C
EC50 (MT4 [1]): 1300 nM
EC50 (MT4 [2]): 34000 nM

Ki [3]: 1.1 nM
Compound: O=C(NC1c2ccccc2C[C@H]1O)[C@H](CCc1ccccc1)[C@@H](O)[C@H](O)[C@@H](CCc1ccccc1)C(=O)N[C@H]1c2ccccc2C[C@H]1O (some centres not stated)
EC50 (MT4 [1]): 93 nM
EC50 (MT4 [2]): 390 nM
